Test results taken from ChEMBL document CHEMBL1782040, “Exceptionally fast uptake and metabolism of cyanidin 3-glucoside by rat kidneys and liver” (J Nat Prod, 2011).
Each block holds one molecule with its values, some of them ahead of it.

Legend:
Kidney [1] = test: Drug uptake in Wistar rat kidney assessed as peonidin 3-glucoside level at 0.67 umol, iv after 5 mins by mass spectrometry analysis; type: ADME, organism-based; conditions: in vivo, read-out: Drug uptake
Outline: (§1)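 Cyanidin 3-glucoside in saline was given as one iliac-vein injection (0.67 μmol) to fasting, anaesthetized rats, which were killed at 15 s, 1, 5 or 15 min. Kidneys were homogenized, extracted in methanol, cleaned up by SPE and analysed by LC-MS/MS.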

Liver [2] = test: Drug uptake in Wistar rat liver assessed as peonidin 3-glucoside level by assuming liver mass was 7 grams at 0.67 umol, iv after 1 min by mass spectrometry analysis; type: ADME, organism-based; conditions: in vivo
Outline: (§2)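 Fasting, anaesthetized rats received cyanidin 3-glucoside in saline into the iliac vein (0.67 μmol) and were killed at 15 s, 1, 5 or 15 min. Liver homogenates were methanol-extracted, cleaned up by SPE and quantified by LC-MS/MS.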

Liver [3] = test: Drug uptake in Wistar rat liver assessed as peonidin 3-glucoside level at 0.67 umol, iv after 15 mins by mass spectrometry analysis; type: ADME, organism-based; conditions: in vivo, 0.25 h; outline: as §2
Liver [4] = test: Drug uptake in Wistar rat liver assessed as peonidin 3-glucoside level by assuming liver mass was 7 grams at 0.67 umol, iv after 15 mins by mass spectrometry analysis; type: ADME, organism-based; conditions: in vivo, 0.25 h; outline: as §2
Liver [5] = test: Drug uptake in Wistar rat liver assessed as peonidin 3-glucoside level at 0.67 umol, iv after 1 min by mass spectrometry analysis; type: ADME, organism-based; conditions: in vivo; outline: as §2
Kidney [6] = test: Drug uptake in Wistar rat kidney assessed as peonidin 3-glucoside level by assuming kidney mass was 2.4 gram at 0.67 umol, iv after 1 min by mass spectrometry analysis; type: ADME, organism-based; conditions: in vivo; outline: as §1
Kidney [7] = test: Drug uptake in Wistar rat kidney assessed as peonidin 3-glucoside level at 0.67 umol, iv after 1 min by mass spectrometry analysis; type: ADME, organism-based; conditions: in vivo, read-out: Drug uptake; outline: as §1
Nucleic Acid [8] = test: Ratio of drug uptake in urine to kidney in Wistar rat assessed as peonidin 3-glucoside level at 0.67 umol, iv after 15 mins by mass spectrometry analysis; type: ADME, organism-based; conditions: in vivo, 0.25 h
Plasma [9] = test: Drug uptake in Wistar rat plasma assessed as peonidin 3-glucoside level at 0.67 umol, iv after 1 min by mass spectrometry analysis; type: ADME, organism-based; conditions: in vivo
Outline: (§3)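 Fasted, anaesthetized rats received the anthocyanin in saline as a 0.67 μmol iliac-vein bolus (76 μM in plasma). They were sacrificed at 15 s, 1, 5 or 15 min, and plasma, kidneys, liver, urine and bile were collected. Anthocyanins were methanol-extracted, SPE-cleaned and quantified by MS (tandem MS for trace metabolites), then corrected for recovery measured on spiked blood, homogenates and urine. Amounts assume 8.8 mL plasma, 2.4 g kidney and 7.0 g liver, with urine and bile volumes measured.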

[10] = Drug excretion in Wistar rat bile assessed as peonidin 3-glucoside level at 0.67 umol, iv after 15 mins by mass spectrometry analysis; type: ADME, organism-based; conditions: in vivo, 0.25 h
Outline: (§4)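 Cyanidin 3-glucoside in saline was injected into the iliac vein of fasting, anaesthetized rats (0.67 μmol; 76 μM in plasma). Urine and bile were collected to 15 min, and their volumes were measured. Anthocyanin levels were measured by LC-MS and corrected for recovery from spiked standards. Amounts are given per collected volume (n = 9 urine, n = 4 bile).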

[11] = Drug uptake in Wistar rat bile assessed as peonidin 3-glucoside level by assuming plasma volume was 8.8 mL at 0.67 umol, iv after 15 mins by mass spectrometry analysis; type: ADME, organism-based; conditions: in vivo, 0.25 h
[12] = Drug uptake in Wistar rat bile assessed as peonidin 3-glucoside level at 0.67 umol, iv after 15 mins by mass spectrometry analysis; type: ADME, organism-based; conditions: in vivo, 0.25 h, read-out: Drug uptake; outline: as §4
[13] = Drug uptake in Wistar rat urine assessed as peonidin 3-glucoside level by assuming plasma volume was 8.8 mL at 0.67 umol, iv after 15 mins by mass spectrometry analysis; type: ADME, organism-based; conditions: in vivo, 0.25 h; outline: as §3
Plasma [14] = test: Drug uptake in Wistar rat plasma assessed as peonidin 3-glucoside level at 0.67 umol, iv after 15 mins by mass spectrometry analysis; type: ADME, organism-based; conditions: in vivo, 0.25 h; outline: as §3
Liver [15] = test: Drug uptake in Wistar rat liver assessed as peonidin 3-glucoside level by assuming liver mass was 7 grams at 0.67 umol, iv after 5 mins by mass spectrometry analysis; type: ADME, organism-based; conditions: in vivo; outline: as §2
Kidney [16] = test: Drug uptake in Wistar rat kidney assessed as peonidin 3-glucoside level by assuming kidney mass was 2.4 gram at 0.67 umol, iv after 5 mins by mass spectrometry analysis; type: ADME, organism-based; conditions: in vivo; outline: as §1
Kidney [17] = test: Drug uptake in Wistar rat kidney assessed as peonidin 3-glucoside level at 0.67 umol, iv after 15 mins by mass spectrometry analysis; type: ADME, organism-based; conditions: in vivo, 0.25 h, read-out: Drug uptake; outline: as §1
Nucleic Acid [18] = test: Ratio of drug uptake in bile to liver in Wistar rat assessed as peonidin 3-glucoside level at 0.67 umol, iv after 15 mins by mass spectrometry analysis; type: ADME, organism-based; conditions: in vivo, 0.25 h
Plasma [19] = test: Drug uptake in Wistar rat plasma assessed as peonidin 3-glucoside level at 0.67 umol, iv after 0.25 mins by mass spectrometry analysis; type: ADME, organism-based; conditions: in vivo, 15 s; outline: as §3
Kidney [20] = test: Drug uptake in Wistar rat kidney assessed as peonidin 3-glucoside level by assuming kidney mass was 2.4 gram at 0.67 umol, iv after 0.25 mins by mass spectrometry analysis; type: ADME, organism-based; conditions: in vivo, 15 s; outline: as §1
Kidney [21] = test: Drug uptake in Wistar rat kidney assessed as peonidin 3-glucoside level at 0.67 umol, iv after 0.25 mins by mass spectrometry analysis; type: ADME, organism-based; conditions: in vivo, 15 s, read-out: Drug uptake; outline: as §1
Liver [22] = test: Drug uptake in Wistar rat liver assessed as peonidin 3-glucoside level by assuming liver mass was 7 grams at 0.67 umol, iv after 0.25 mins by mass spectrometry analysis; type: ADME, organism-based; conditions: in vivo, 15 s; outline: as §2
Liver [23] = test: Drug uptake in Wistar rat liver assessed as peonidin 3-glucoside level at 0.67 umol, iv after 5 mins by mass spectrometry analysis; type: ADME, organism-based; conditions: in vivo, read-out: Drug uptake; outline: as §2
[24] = Drug excretion in Wistar rat urine assessed as peonidin 3-glucoside level at 0.67 umol, iv after 15 mins by mass spectrometry analysis; type: ADME, organism-based; conditions: in vivo, 0.25 h; outline: as §4
[25] = Drug uptake in Wistar rat urine assessed as peonidin 3-glucoside level at 0.67 umol, iv after 15 mins by mass spectrometry analysis; type: ADME, organism-based; conditions: in vivo, 0.25 h, read-out: Drug uptake; outline: as §3
Kidney [26] = test: Drug uptake in Wistar rat kidney assessed as peonidin 3-glucoside level by assuming kidney mass was 2.4 gram at 0.67 umol, iv after 15 mins by mass spectrometry analysis; type: ADME, organism-based; conditions: in vivo, 0.25 h; outline: as §1
Liver [27] = test: Drug uptake in Wistar rat liver assessed as peonidin 3-glucoside level at 0.67 umol, iv after 0.25 mins by mass spectrometry analysis; type: ADME, organism-based; conditions: in vivo, 15 s; outline: as §2
Kidney [28] = test: Drug uptake in Wistar rat kidney assessed as petunidin 3-glucoside level by assuming kidney mass was 2.4 gram at 0.67 umol, iv after 15 mins by tandem mass spectrometry; type: ADME, organism-based; conditions: in vivo, 0.25 h; outline: as §1
[29] = Drug excretion in Wistar rat urine assessed as petunidin 3-glucoside level at 0.67 umol, iv after 15 mins by mass spectrometry analysis; type: ADME, organism-based; conditions: in vivo, 0.25 h
Plasma [30] = test: Drug uptake in Wistar rat plasma assessed as petunidin 3-glucoside level at 0.67 umol, iv after 1 min by tandem mass spectrometry; type: ADME, organism-based; conditions: in vivo; outline: as §3
Kidney [31] = test: Drug uptake in Wistar rat kidney assessed as petunidin 3-glucoside level by assuming kidney mass was 2.4 gram at 0.67 umol, iv after 5 mins by tandem mass spectrometry; type: ADME, organism-based; conditions: in vivo; outline: as §1
Kidney [32] = test: Drug uptake in Wistar rat kidney assessed as petunidin 3-glucoside level at 0.67 umol, iv after 5 mins by tandem mass spectrometry; type: ADME, organism-based; conditions: in vivo, read-out: Drug uptake
[33] = Ratio of drug uptake in urine to kidney in Wistar rat assessed as petunidin 3-glucoside level at 0.67 umol, iv after 15 mins by mass spectrometry analysis; conditions: in vivo, 0.25 h
Plasma [34] = test: Drug uptake in Wistar rat plasma assessed as petunidin 3-glucoside level at 0.67 umol, iv after 0.25 mins by tandem mass spectrometry; type: ADME, organism-based; conditions: in vivo, 15 s; outline: as §3
Kidney [35] = test: Drug uptake in Wistar rat kidney assessed as petunidin 3-glucoside level at 0.67 umol, iv after 15 mins by tandem mass spectrometry; type: ADME, organism-based; conditions: in vivo, 0.25 h, read-out: Drug uptake; outline: as §1

concentration (Kidney [1]): 16.1 µM | Drug uptake (Liver [2]): 80.4 nmol | Drug uptake (Liver [3]): 4.6 µM | Drug uptake (Liver [4]): 31.9 nmol | Drug uptake (Liver [5]): 11.5 µM | Drug uptake (Kidney [6]): 99.5 nmol | concentration (Kidney [7]): 41.5 µM | Ratio (Nucleic Acid [8]): 34.5 | concentration (Plasma [9]): 500 nM | Activity [10]: 8.8% | Drug uptake [11]: 58.5 nmol | concentration [12]: 398 µM | Drug uptake [13]: 98.7 nmol | concentration (Plasma [14]): 600 nM | Drug uptake (Liver [15]): 34.5 nmol | Drug uptake (Kidney [16]): 38.8 nmol | concentration (Kidney [17]): 20.5 µM | Ratio (Nucleic Acid [18]): 86.5 | concentration (Plasma [19]): 1200 nM | Drug uptake (Kidney [20]): 46 nmol | concentration (Kidney [21]): 19.2 µM | Drug uptake (Liver [22]): 41.1 nmol | concentration (Liver [23]): 4.9 µM | Activity [24]: 14.7% | concentration [25]: 707 µM | Drug uptake (Kidney [26]): 49.2 nmol | Drug uptake (Liver [27]): 5.9 µM
Compound: COc1cc(-c2[o+]c3cc(O)cc(O)c3cc2O[C@@H]2O[C@H](CO)[C@@H](O)[C@H](O)[C@H]2O)ccc1O

Drug uptake (Kidney [28]): 2317 pmol | Activity [29]: 0.1% | concentration (Plasma [30]): 2 nM | Drug uptake (Kidney [31]): 2210 pmol | concentration (Kidney [32]): 879 nM | Ratio [33]: 4.5 | concentration (Plasma [34]): 2 nM | concentration (Kidney [35]): 966 nM
Compound: COc1cc(-c2[o+]c3cc(O)cc(O)c3cc2O[C@@H]2O[C@H](CO)[C@@H](O)[C@H](O)[C@H]2O)cc(O)c1O
